The record followed here is paper PMC5935190 (Drug Design, Development and Therapy, 2018).

SMILES strings stand for the structures. Values after ≈ are worked out from the molar mass of the structure shown. “Also recorded” adds a separate entry of the source.

Data set [1] relates to M. tuberculosis H37Rv. The data set can be described thus: microbe, parasite or virus in culture. The format is cell-based. The settings on record: Mycobacterium tuberculosis, read-out: MIC90 in Sauton's medium.
Another data set deals with T1, M. tuberculosis BioA (Mycobacterium tuberculosis, UniProt P9WQ81).
T1 sequence (P9WQ81 1-437): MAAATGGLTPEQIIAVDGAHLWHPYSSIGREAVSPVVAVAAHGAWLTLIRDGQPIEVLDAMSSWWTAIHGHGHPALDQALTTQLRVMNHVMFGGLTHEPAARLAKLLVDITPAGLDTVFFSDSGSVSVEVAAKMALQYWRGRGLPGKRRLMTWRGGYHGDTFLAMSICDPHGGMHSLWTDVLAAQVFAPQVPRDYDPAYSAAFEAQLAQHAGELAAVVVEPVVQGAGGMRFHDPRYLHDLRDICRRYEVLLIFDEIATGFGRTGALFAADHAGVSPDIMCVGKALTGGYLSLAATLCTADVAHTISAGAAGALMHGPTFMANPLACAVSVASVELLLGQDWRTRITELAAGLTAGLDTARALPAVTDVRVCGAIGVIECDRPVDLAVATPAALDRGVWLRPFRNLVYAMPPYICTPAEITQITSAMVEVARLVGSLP
The data set can be described thus: biochemical. The class given is biochemical.

Data set [2] concerns Chinese hamster ovary cell line (CHO). The data set can be described thus: Cytotoxicity assay. The format is cell-based. The settings on record: at 50 μg/mL. In short, it runs like this:
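CHO cells were grown in DMEM with 10% FBS and 1X antibiotic-antimycotic, then seeded at 1×10^4 cells per well. They were exposed to the test compound at 1 μg/mL to 200 μg/mL for 48 h. 0.01% resazurin dye was then added to measure cell viability.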

For data set [3], the system named is M. tuberculosis H37Rv. The format is cell-based, Mycobacterium tuberculosis.

What is called IC50 is the concentration at which inhibition is half-maximal. On to `CC1(c2ccc(S(=O)(=O)c3ccccc3)cc2)OC(=O)C=CC1=O` (stereo not shown) [Compound A65, 6-methyl-6-[4-(phenylsulfonyl)phenyl]-2H-pyran-2,5(6H)-dione], for which the MIC90 with M. tuberculosis H37Rv [1] worked out at 80 µg/mL (≈ 234 µM). In addition, the IC50 on M. tuberculosis BioA (IC50 (μM) BioA) was 114 µM; at M. tuberculosis BioA (IC50 (μg/mL) BioA, mean ± SD) it was 114 µM. The “Toxicity in CHO cell line” value in data set [2] was “moderate toxicity”.

With `O=C(O)c1ccc(C=NNC(=O)c2cccc3ccccc23)cc1` [Compound X21], the “Percent inhibition of BioA at 100 μg/mL” value on M. tuberculosis BioA is “weak inhibition; also recorded: poor inhibition”. Also, in the data set on M. tuberculosis H37Rv [3], the “MIC90 (μM) for M. tuberculosis growth inhibition” value turned out to be 7.86 µM and the “MIC90 (μg/mL) for M. tuberculosis growth inhibition” value was 2.5 µg/mL.
